The source of these data is PubChem BioAssay.

Activity calls are given as the source filed them.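 How the source made its calls, unless noted: active means viability at or under a set limit in both replicates, limit being median viability minus 3 SD (cut at about 48% in these data, passing the limit was not always enough); inconclusive means at or under the limit in just one replicate; inactive means at or above the limit in both replicates.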

Assay [1] can be described thus: reducers of endogenous Her2 protein level, primary screen, SKBR3 breast tumor cells, AlphaScreen, ATP viability (AID 461;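 active means Her2 level under about 52% in both replicate screens, with viability over 70% of control, limit read from the data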;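 on Her2 level: lower value means less Her2 protein in the cells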;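 on viability: percent of carrier control wells set as 100% viability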). As to conditions: 18-24 h, measured here: SKBR3 viability, ATP luminescence, at 10 µM. For orientation: Bead proximity is the source of the signal in Alpha formats.
Assay [2] deals with Receptor tyrosine-protein kinase erbB-2 (Homo sapiens) (UniProt P04626). The description is as above. As to conditions: 18-24 h, at 10 µM, stronger effect = lower value.
Receptor tyrosine-protein kinase erbB-2 (Homo sapiens), sequence (P04626 whole entry, looked up): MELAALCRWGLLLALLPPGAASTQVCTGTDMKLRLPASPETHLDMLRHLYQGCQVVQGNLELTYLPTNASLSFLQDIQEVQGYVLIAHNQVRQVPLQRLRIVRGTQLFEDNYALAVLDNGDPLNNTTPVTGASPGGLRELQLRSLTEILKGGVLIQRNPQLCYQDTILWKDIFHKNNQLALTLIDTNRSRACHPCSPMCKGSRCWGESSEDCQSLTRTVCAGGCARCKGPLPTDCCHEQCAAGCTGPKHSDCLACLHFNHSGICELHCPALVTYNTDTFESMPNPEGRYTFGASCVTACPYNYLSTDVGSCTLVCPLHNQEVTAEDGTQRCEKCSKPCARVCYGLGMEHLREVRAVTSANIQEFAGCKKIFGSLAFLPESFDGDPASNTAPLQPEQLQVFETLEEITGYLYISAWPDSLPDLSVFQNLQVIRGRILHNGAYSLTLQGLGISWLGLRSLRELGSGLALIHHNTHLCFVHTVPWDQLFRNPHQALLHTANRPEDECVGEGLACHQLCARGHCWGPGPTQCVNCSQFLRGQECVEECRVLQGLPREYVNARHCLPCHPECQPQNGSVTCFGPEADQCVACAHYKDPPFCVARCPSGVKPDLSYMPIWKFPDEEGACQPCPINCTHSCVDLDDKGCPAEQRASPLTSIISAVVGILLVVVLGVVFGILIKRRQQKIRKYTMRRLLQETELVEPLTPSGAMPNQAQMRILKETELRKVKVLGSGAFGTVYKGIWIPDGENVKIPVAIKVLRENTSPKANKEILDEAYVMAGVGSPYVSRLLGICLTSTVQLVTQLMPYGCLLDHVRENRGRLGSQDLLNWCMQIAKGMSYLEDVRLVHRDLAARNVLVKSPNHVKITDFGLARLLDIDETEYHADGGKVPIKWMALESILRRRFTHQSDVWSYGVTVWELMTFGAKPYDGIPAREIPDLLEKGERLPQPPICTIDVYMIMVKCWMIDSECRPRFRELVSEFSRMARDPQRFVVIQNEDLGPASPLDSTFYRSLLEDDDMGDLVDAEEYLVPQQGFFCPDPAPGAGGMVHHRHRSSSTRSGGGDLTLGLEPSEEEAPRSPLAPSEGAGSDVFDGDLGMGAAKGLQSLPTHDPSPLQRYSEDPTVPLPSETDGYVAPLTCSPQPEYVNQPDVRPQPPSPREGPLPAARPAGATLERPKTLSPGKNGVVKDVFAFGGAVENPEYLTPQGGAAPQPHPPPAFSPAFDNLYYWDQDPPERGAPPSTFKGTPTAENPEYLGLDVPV
A short description of assay [3]: SK-BR-3 cell growth inhibitors, pilot screen, 24 h, human (AID 572;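 active means viability at or below 10% of carrier control in both of two separate runs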;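 further: compound exposure lasted between 18 and 24 h rather than exactly 24 h; 100% = carrier-treated control wells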). To be noted: SK-BR-3 viability, CellTiter-Glo luminescence, at 10 µM, stronger effect = lower value. (In general: ATP-based viability assays read luminescence as a measure of living cells.)
Assay [4] can be described thus: HUVEC growth inhibition – cell-based, human, primary screen (AID 575;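 active means viability at or below 30% in both replicate assays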;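 further: 100% = median of untreated cell wells with 0.1% DMSO on each plate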). As to conditions: HUVEC proliferation, CellTiter-Glo luminescence, 72 h; at 10 µM; stronger effect = lower value. Put shortly:
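Assay system: Primary human umbilical vein endothelial cells | Quantity: 1250 cells per well | Medium: Supplemented EBM, 2% fetal bovine serum | Detection: CellTiter-Glo luminescence measuring cellular ATP | Read-out: % viability vs DMSO wells | Plate: Collagen-coated 384-well format | Times: 72 h exposure, 37 °C, 5% CO2, 30 min RT equilibration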

A short description of assay [5]: growth inhibitors of H69AR lung tumor, primary screen, human, duplicate replicates (AID 580).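 Further: 100% = mean luminescence of untreated wells and 0% = no signal.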 To be noted: H69AR lung tumor cells viability, ATP luminescence, 72 h; at 10 µM; stronger effect = lower value.
Assay [6] in a line: reversal of MRP1-mediated doxorubicin resistance, pilot screen, H69AR cells, doxorubicin co-treatment (AID 601;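 active means viability loss from added drug above about 55%, and viability with drug at most 40%, in both replicates, limit read from the data, passing the limit was not always enough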). To be noted: CellTiter-Glo, 72 h, at 10 µM; for differential viability (reversal): stronger effect = higher value.
Assay [7] is described as follows: 384-well plate pilot, post-Golgi transport modulator project, inhibition of yeast transport mutant growth (AID 636; in the data active means inhibition above about 31%). To be noted: absorbance 615 nm, about 18 h, stronger effect = higher value.
Assay [8] in a line: growth suppression of yeast trafficking mutant, preliminary HTS, modulators of trafficking downstream of Golgi apparatus project, 1536-format plate, OD 615 nm (AID 637; in the data active means inhibition above about 30%). As to conditions: yeast transport mutant growth, absorbance 615 nm, 18 h; stronger effect = higher value.
[9] abbreviates: H69AR cells + 2 uM doxorubicin, measured here: viability with 2 uM doxorubicin, stronger effect = lower value.
The mark [10] stands for this setting: H69AR cells, compound alone cytotoxicity.

As to `Cc1ccc2c(c1C)NC(C)CC2C` (stereo not given), the viability (in general, a read-out of living cells in per cent, often relative to untreated cells) was 100% in assay [1]; 100% (inactive) in assay [3]; 103% (inactive) in assay [4]; 97.2% (inactive) in assay [5]; 88.2% in assay [6] (setting [9]); 97.2% in assay [6] (setting [10]). Besides, in assay [2], the Her2 level was 82% (inactive). Also, in assay [6] (H69AR cells + 2 uM doxorubicin), the differential viability (reversal) is 8.96% (inactive). The inhibition (in general, the change of the read-out against control, counted positive when it falls) in assay [7] is -0.39% (inactive); in assay [8] it was -0.73% (inactive).

As to `Cc1cc(C2C(C#N)=C(N)SC(N)=C2C#N)c(C)s1`, the viability in assay [1] is 107%; in assay [3], 107% (inactive); in assay [4] it was 82.4% (inactive); in assay [5], 94.7% (inactive); in assay [6] (setting [9]), 87.5%; in assay [6] (setting [10]) it was 94.7%. Also, the Her2 level in assay [2] is 100% (inactive). Also, the differential viability (reversal) in assay [6] (H69AR cells + 2 uM doxorubicin) is 7.28% (inactive). The inhibition in assay [7] is -2.89% (inactive); in assay [8], 7.21% (inactive).

On to `O=C(OCC(=O)N1CCc2ccccc21)C1=COCCO1`, for which the viability is 89.5% in assay [1]; 89.5% (inactive) in assay [3]; 88.4% (inactive) in assay [4]; 86.1% (inactive) in assay [5]; 67.9% in assay [6] (setting [9]); 86.1% in assay [6] (setting [10]). In assay [2], the Her2 level is 90% (inactive). In addition, in assay [6] (H69AR cells + 2 uM doxorubicin), the differential viability (reversal) was 18.2% (inactive). Also, the inhibition was -4.94% (inactive) in assay [7] and -0.32% (inactive) in assay [8].

Consider `Cc1nc(CCNC(=O)c2ccccc2)cs1`, for which the viability was 92.5% in assay [1]; 92.5% (inactive) in assay [3]; 106% (inactive) in assay [4]; 98.5% (inactive) in assay [5]; 90.6% in assay [6] (setting [9]); 98.5% in assay [6] (setting [10]). Also, the Her2 level in assay [2] was 95% (inactive). Besides, the differential viability (reversal) in assay [6] (H69AR cells + 2 uM doxorubicin) is 7.85% (inactive). In addition, the inhibition was 0.27% (inactive) in assay [7] and 4.03% (inactive) in assay [8].

As for `COc1ccc(-c2nnc(SCC(=O)N3CCCCC3)o2)cc1OC`, the viability in assay [1] was 104%; in assay [3] it was 104% (inactive); in assay [4], 88.7% (inactive); in assay [5], 97.5% (inactive); in assay [6] (setting [9]) it was 92.1%; in assay [6] (setting [10]), 97.5%. Besides, the Her2 level in assay [2] was 104% (inactive). In addition, the differential viability (reversal) in assay [6] (H69AR cells + 2 uM doxorubicin) was 5.33% (inactive). Moreover, the inhibition in assay [7] is -2.93% (inactive); in assay [8], -5.9% (inactive).

As for `CC1(C)NC(=O)N(CNc2cc(Cl)ccc2Cl)C1=O`, the viability in assay [1] was 104%; in assay [3], 104% (inactive); in assay [4], 85.7% (inactive); in assay [5], 96.4% (inactive); in assay [6] (setting [9]) it was 95.5%; in assay [6] (setting [10]) it was 96.4%. Also, the Her2 level in assay [2] was 87.5% (inactive). For the same compound, in assay [6] (H69AR cells + 2 uM doxorubicin), the differential viability (reversal) was 0.94% (inactive). For the same compound, the inhibition in assay [7] is -3.55% (inactive); in assay [8] it was -1.82% (inactive).

On to `O=C(CN(Cc1ccc2c(c1)OCO2)C(=O)CNS(=O)(=O)c1ccccc1)NCc1ccco1`, for which the viability in assay [1] was 97%; in assay [3], 97% (inactive); in assay [4] it was 107% (inactive); in assay [5] it was 99.4% (inactive); in assay [6] (setting [9]) it was 97%; in assay [6] (setting [10]) it was 99.4%. In assay [2], the Her2 level was 86.5% (inactive). The differential viability (reversal) in assay [6] (H69AR cells + 2 uM doxorubicin) was 2.35% (inactive). Besides, the results for the inhibition in assay [7] and in assay [8] were 0.41% (inactive) and -1.31% (inactive), respectively.

For `COCCCNC(=O)C1CCCN(C(=O)Nc2ccc(OC)cc2)C1` (stereo not given), the viability in assay [1] is 98%; in assay [3], 98% (inactive); in assay [4], 100% (inactive); in assay [5], 90.4% (inactive); in assay [6] (setting [9]), 83.6%; in assay [6] (setting [10]), 90.4%. Also, the Her2 level in assay [2] was 89% (inactive). Also, the differential viability (reversal) in assay [6] (H69AR cells + 2 uM doxorubicin) is 6.8% (inactive). For the same compound, the inhibition in assay [7] was -7.03% (inactive); in assay [8] it was 1.83% (inactive).

In the case of `N#CCSc1nc(-c2ccccc2)cs1`, the viability in assay [1] is 86.5%; in assay [3], 86.5% (inactive); in assay [4], 109% (inactive); in assay [5], 98% (inactive); in assay [6] (setting [9]) it was 98.9%; in assay [6] (setting [10]) it was 98%. Further, the Her2 level in assay [2] is 98.5% (inactive). Also, the differential viability (reversal) in assay [6] (H69AR cells + 2 uM doxorubicin) was -0.97% (inactive). Also, the inhibition in assay [7] was -1.71% (inactive); in assay [8] it was 2.58% (inactive).

Take `CCN(C(=O)c1cc(Cl)ccc1OC)C1CCCCC1`: the viability in assay [1] is 86.5%; in assay [3], 86.5% (inactive); in assay [4] it was 101% (inactive); in assay [5], 83.8% (inactive); in assay [6] (setting [9]) it was 94.4%; in assay [6] (setting [10]), 83.8%. The Her2 level in assay [2] was 104% (inactive). The differential viability (reversal) in assay [6] (H69AR cells + 2 uM doxorubicin) is -10.6% (inactive). Moreover, the inhibition in assay [7] is -2.86% (inactive); in assay [8], -2.5% (inactive).

`COc1cc(OC)cc(-c2nnc(Nc3nc4c(F)cccc4s3)o2)c1`: the viability in assay [1] is 95.5%; in assay [3], 95.5% (inactive); in assay [4], 5.89% (active); in assay [5], 69.4% (inactive); in assay [6] (setting [9]), 87.3%; in assay [6] (setting [10]), 69.4%. Moreover, the Her2 level in assay [2] is 74% (inactive). Moreover, the differential viability (reversal) in assay [6] (H69AR cells + 2 uM doxorubicin) was -17.9% (inactive). Also, the values for the inhibition in assay [7] and in assay [8] were -5.07% (inactive) and 13.4% (inactive), respectively.

For `CCOC(=O)c1cc2sccc2n1CC(=O)Nc1ccc(OC)cc1OC`, the viability in assay [1] was 90%; in assay [3], 90% (inactive); in assay [4], 75.4% (inactive); in assay [5] it was 82% (inactive); in assay [6] (setting [9]), 89.6%; in assay [6] (setting [10]), 82%. The Her2 level in assay [2] was 86.5% (inactive). Also, the differential viability (reversal) in assay [6] (H69AR cells + 2 uM doxorubicin) was -7.66% (inactive). Also, the inhibition in assay [7] is -1.97% (inactive); in assay [8], -3.82% (inactive).

In the case of `O=C(NCCO)c1scc2c1OCCO2`, the viability is 104% in assay [1]; 104% (inactive) in assay [3]; 91.8% (inactive) in assay [4]; 93.6% (inactive) in assay [5]; 102% in assay [6] (setting [9]); 93.6% in assay [6] (setting [10]). In addition, the Her2 level in assay [2] was 92% (inactive). Besides, the differential viability (reversal) in assay [6] (H69AR cells + 2 uM doxorubicin) was -7.95% (inactive). Further, the inhibition in assay [7] was -5.73% (inactive); in assay [8] it was -1.8% (inactive).

Consider `COCCCN(C(C)=O)c1nc(-c2ccccc2)cs1`, for which the viability in assay [1] is 91%; in assay [3], 91% (inactive); in assay [4], 65.5% (inactive); in assay [5] it was 94% (inactive); in assay [6] (setting [9]) it was 84.1%; in assay [6] (setting [10]), 94%. Also, the Her2 level in assay [2] is 85.5% (inactive). Moreover, the differential viability (reversal) in assay [6] (H69AR cells + 2 uM doxorubicin) was 9.96% (inactive). Further, the inhibition was -7.81% (inactive) in assay [7] and -3.17% (inactive) in assay [8].

As for `COc1cccc(OC)c1OCCN1CCN(C(=O)c2ccco2)CC1`, the viability in assay [1] is 86.5%; in assay [3] it was 86.5% (inactive); in assay [4], 107% (inactive); in assay [5] it was 95.8% (inactive); in assay [6] (setting [9]), 85%; in assay [6] (setting [10]), 95.8%. The Her2 level in assay [2] is 88.5% (inactive). Besides, the differential viability (reversal) in assay [6] (H69AR cells + 2 uM doxorubicin) was 10.7% (inactive). For the same compound, the results for the inhibition in assay [7] and in assay [8] were -6.85% (inactive) and -4.92% (inactive), respectively.

`COc1ccc(S(=O)(=O)NCC(c2cccnc2)N2CCN(c3ccc(F)cc3)CC2)cc1C` (stereo not given): the viability was 91.5% in assay [1]; 91.5% (inactive) in assay [3]; 99.1% (inactive) in assay [4]; 87.4% (inactive) in assay [5]; 88.1% in assay [6] (setting [9]); 87.4% in assay [6] (setting [10]). The Her2 level in assay [2] is 80% (inactive). Also, the differential viability (reversal) in assay [6] (H69AR cells + 2 uM doxorubicin) was -0.665% (inactive). The inhibition is -1.04% (inactive) in assay [7] and -0.98% (inactive) in assay [8].
